The source made the active and inactive calls. The rule behind the calls is not given here.
Tests used:
[1] = Cytotoxicity against unstimulated human blood Leucocytes assessed as cell viability at 6.25 to 100 uM incubated for 24 to 72 hrs by MTT assay; details: leucocyte
MRC5 = experiment: Cytotoxicity against human MRC5 cells assessed as reduction in cell viability incubated for 72 hrs by MTT assay; assay type: cell-based; details: MRC5, 72 h
A549 [2] = experiment: Induction of apoptosis in human A549 cells assessed as early apoptotic cells at IC50 concentration after 48 hrs by annexin V-FITC/propidium iodide staining based flow cytometry (reference value: 0.9 %); assay type: functional
A549 [3] = experiment: Cell cycle arrest in human A549 cells assessed as accumulation in SubG1 phase by measuring late apoptotic cells with fragmented DNA content at IC50 concentration incubated for 48 hrs by RNaseA/propidium iodide staining based flow cytometry; assay type: functional
K562 = experiment: Cytotoxicity against human K562 cells assessed as reduction in cell viability incubated for 72 hrs by MTT assay; assay type: functional, cell-based; details: K562, 72 h
DNA = experiment: Binding affinity to DNA isolated from human A549 cells assessed as intercalating activity at 100 uM after 1 hr by electrophoretic mobility shift assay
Outline: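 Genomic DNA isolated from A549 cells (proteinase K/SDS lysis, salt precipitation, ethanol precipitation); 0.5 μg DNA incubated 1 h at room temperature with 100 μM compound in 5 mM Tris-HCl/50 mM NaCl buffer; run on 0.8% agarose gel 4 h at 30 V, GelRed stained; binding read as shift in DNA mobility.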

[4] = target: DNA topoisomerase 2-alpha (Homo sapiens, UniProt P11388); experiment: Inhibition of human topoisomerase 2alpha using supercoiled pNO1 plasmid DNA as substrate incubated for 30 mins by fluorescence based microplate reader analysis
A549 [5] = experiment: Induction of apoptosis in human A549 cells assessed as late apoptotic cells at IC50 concentration after 48 hrs by annexin V-FITC/propidium iodide staining based flow cytometry (reference value: 0.7 %); assay type: functional
A549 [6] = experiment: Cytotoxicity against human A549 cells assessed as reduction in cell viability incubated for 72 hrs by MTT assay; assay type: functional, cell-based; details: A549, 72 h
A549 [7] = experiment: Cell cycle arrest in human A549 cells assessed as accumulation in S phase at IC50 concentration incubated for 24 hrs by RNaseA/propidium iodide staining based flow cytometry; assay type: functional
A549 [8] = experiment: Inhibition of colony formation in human A549 cells at IC50 concentration incubated for 48 hrs followed by cell washing and measured after 10 days by crystal violet staining based assay relative to control; assay type: functional
A549 [9] = experiment: Cell cycle arrest in human A549 cells assessed as accumulation in G2/M phase at IC50 concentration incubated for 24 hrs by RNaseA/propidium iodide staining based flow cytometry (reference value: 9 %); assay type: functional
A549 [10] = experiment: Cell cycle arrest in human A549 cells assessed as accumulation in G2/M phase at IC50 concentration incubated for 48 hrs by RNaseA/propidium iodide staining based flow cytometry (reference value: 11 %); assay type: functional
A549 [11] = experiment: Induction of cell cycle arrest in human A549 cells assessed as effect on cell cycle distribution at IC50 concentration incubated for 24 to 48 hrs by RNaseA/propidium iodide staining based flow cytometry; assay type: functional; details: time hrs 24-48

Chain of DNA topoisomerase 2-alpha (P11388 whole entry): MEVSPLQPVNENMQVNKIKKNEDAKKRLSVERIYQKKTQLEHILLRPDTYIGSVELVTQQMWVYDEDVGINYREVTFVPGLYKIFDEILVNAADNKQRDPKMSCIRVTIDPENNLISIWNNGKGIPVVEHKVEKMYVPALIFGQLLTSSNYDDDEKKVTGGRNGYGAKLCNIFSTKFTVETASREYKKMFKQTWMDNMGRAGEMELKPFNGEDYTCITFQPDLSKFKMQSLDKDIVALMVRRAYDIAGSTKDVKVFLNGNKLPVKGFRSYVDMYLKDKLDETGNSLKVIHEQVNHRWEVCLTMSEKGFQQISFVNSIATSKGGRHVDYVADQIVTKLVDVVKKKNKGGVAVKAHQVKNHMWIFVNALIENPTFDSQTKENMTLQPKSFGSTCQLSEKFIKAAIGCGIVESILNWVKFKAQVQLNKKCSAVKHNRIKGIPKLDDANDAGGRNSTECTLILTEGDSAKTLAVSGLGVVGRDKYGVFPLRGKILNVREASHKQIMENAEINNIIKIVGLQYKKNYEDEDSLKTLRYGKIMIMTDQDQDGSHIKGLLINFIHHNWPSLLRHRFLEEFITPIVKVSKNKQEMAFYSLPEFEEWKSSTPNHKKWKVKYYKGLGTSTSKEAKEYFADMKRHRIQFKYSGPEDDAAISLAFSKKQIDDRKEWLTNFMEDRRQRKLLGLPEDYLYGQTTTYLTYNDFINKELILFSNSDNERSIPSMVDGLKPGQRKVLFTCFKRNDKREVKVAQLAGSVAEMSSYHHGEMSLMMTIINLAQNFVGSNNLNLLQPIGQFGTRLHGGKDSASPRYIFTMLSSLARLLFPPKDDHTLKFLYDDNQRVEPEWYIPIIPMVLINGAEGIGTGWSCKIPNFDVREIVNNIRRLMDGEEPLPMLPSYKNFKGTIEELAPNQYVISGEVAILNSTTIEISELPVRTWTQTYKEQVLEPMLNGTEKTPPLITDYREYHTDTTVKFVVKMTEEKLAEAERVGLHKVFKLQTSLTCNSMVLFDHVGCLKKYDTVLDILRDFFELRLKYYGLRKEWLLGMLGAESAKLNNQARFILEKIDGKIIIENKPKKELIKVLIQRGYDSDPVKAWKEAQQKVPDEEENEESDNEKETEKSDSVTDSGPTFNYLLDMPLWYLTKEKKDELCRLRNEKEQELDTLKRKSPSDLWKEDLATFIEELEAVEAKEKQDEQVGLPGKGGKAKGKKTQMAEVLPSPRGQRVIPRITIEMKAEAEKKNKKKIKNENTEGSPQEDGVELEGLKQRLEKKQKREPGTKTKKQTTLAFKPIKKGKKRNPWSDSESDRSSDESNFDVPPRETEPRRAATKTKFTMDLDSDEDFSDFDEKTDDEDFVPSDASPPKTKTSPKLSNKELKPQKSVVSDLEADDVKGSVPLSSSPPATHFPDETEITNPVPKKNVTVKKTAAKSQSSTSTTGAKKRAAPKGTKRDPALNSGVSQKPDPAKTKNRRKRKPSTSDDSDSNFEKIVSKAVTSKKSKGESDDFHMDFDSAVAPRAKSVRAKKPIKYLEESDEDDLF

SMILES	Activity [1]	IC50 (MRC5) [µM]	Activity (A549 [2]) [%]	Activity (A549 [3])	IC50 (K562) [µM]	Activity (DNA)	IC50 [4] [µM]	Activity (A549 [5]) [%]	IC50 (A549 [6]) [µM]	Activity (A549 [7])	inhibition (INH) (A549 [8]) [%]	Activity (A549 [9]) [%]	Activity (A549 [10]) [%]	Activity (A549 [11])
COc1cc(NS(C)(=O)=O)ccc1Nc1c2ccccc2nc2ccccc12 [AMSACRINE]	Toxic	15.4	16.1	Active	13.8	Active	16	2.8	22.2	Active	–	–	–	–
CCCOC(=O)CCNc1c2ccccc2nc2ccccc12	Non-Toxic	11.6	4.6	–	16.4	inactive	14	2.9	6.3	–	>95	12	19	–
COC(=O)[C@H](Cc1ccccc1)Nc1c2ccccc2nc2ccccc12	–	47.6	–	–	40.6	–	–	–	25.7	–	–	–	–	–
COC(=O)[C@H](Cc1cn(C)c2ccccc12)Nc1c2ccccc2nc2ccccc12	–	56.1	–	–	46.6	–	–	–	29.5	–	–	–	–	–
CCCOC(=O)CCCNc1c2ccccc2nc2ccccc12	Non-Toxic	16.9	12.5	–	21.8	Active	16	3.8	19.3	–	>95	18	29	–
COC(=O)[C@H](Cc1c[nH]cn1)Nc1c2ccccc2nc2ccccc12	–	65.1	–	–	46.1	–	–	–	34.3	–	–	–	–	–
Cn1cc(C[C@H](Nc2c3ccccc3nc3ccccc23)C(=O)O)c2ccccc21	–	47	–	–	42.4	–	–	–	34.1	–	–	–	–	–
CCOC(=O)CCCNc1c2ccccc2nc2ccccc12	Non-Toxic	15.8	11.7	–	11.2	inactive	14	5.4	9.5	–	>95	–	–	inactive
CCOC(=O)CCNc1c2ccccc2nc2ccccc12	Non-Toxic	12.1	3.7	–	19.2	inactive	13	1.2	6.15	–	>95	–	–	inactive
COC(=O)CCCCCCCNc1c2ccccc2nc2ccccc12	–	49.8	–	–	62.9	–	–	–	62.6	–	–	–	–	–
CCCOC(=O)CCCCCNc1c2ccccc2nc2ccccc12	–	58.8	–	–	75	–	–	–	72.4	–	–	–	–	–
CCOC(=O)CCCCCNc1c2ccccc2nc2ccccc12	–	25.1	–	–	34.5	–	–	–	36.3	–	–	–	–	–

Reference: ChEMBL document CHEMBL4699408, “Synthesis and evaluation of anticancer activity of new 9-acridinyl amino acid derivatives” (RSC Med Chem, 2020)
